Converted amounts (≈) assume the structure as drawn.
Key:
Proteus mirabilis = experiment: Minimum inhibitory concentration against aerobic organism Proteus mirabilis strain 2830; assay type: functional; conditions: Proteus mirabilis; read-out: MIC
Procedure, shortened: (§1)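 Agar-dilution MIC in µg/mL against aerobic bacterial strains on tryptocase soy agar, with inoculum applied as spots. Most series used 10^5 cfu per spot, and a later series used 10^4 cfu per spot. In some tables, footnoted strains were instead tested on Mueller-Hinton or nutrient agar. β-Lactamase-producing strains are flagged.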

Klebsiella pneumoniae [1] = experiment: Minimum inhibitory concentration against aerobic organism Klebsiella pneumoniae strain 4005; assay type: functional; procedure, shortened: as §1
Morganella morganii [2] = experiment: Minimum inhibitory concentration against aerobic organism Morganella morganii strain 2833; assay type: functional; conditions: Morganella morganii; read-out: MIC; procedure, shortened: as §1
Staphylococcus aureus [3] = experiment: Minimum inhibitory concentration against aerobic organism Staphylococcus aureus strain 2868; assay type: functional; conditions: Staphylococcus aureus; read-out: MIC; procedure, shortened: as §1
Salmonella [4] = experiment: Minimum inhibitory concentration against aerobic organism Salmonella strain 3860
Escherichia coli = experiment: MIC against aerobic organism Escherichia coli strain 2891; assay type: functional; conditions: Escherichia coli; read-out: MIC; procedure, shortened: as §1
Staphylococcus aureus [5] = experiment: Minimum inhibitory concentration against aerobic organism Staphylococcus aureus strain 2865; assay type: functional; procedure, shortened: as §1
Enterococcus faecalis [6] = experiment: Minimum inhibitory concentration against aerobic organism Streptococcus faecalis strain 2864; assay type: functional; procedure, shortened: as §1
Proteus vulgaris = experiment: Minimum inhibitory concentration against aerobic organism Proteus vulgaris strain 2829; assay type: functional; conditions: Proteus vulgaris; read-out: MIC; procedure, shortened: as §1
Klebsiella aerogenes [7] = experiment: Minimum inhibitory concentration against aerobic organism Enterobacter aerogenes strain 2828; assay type: functional; procedure, shortened: as §1
Pseudomonas aeruginosa [8] = experiment: Minimum inhibitory concentration against aerobic organism Pseudomonas aeruginosa strain 2835; assay type: functional; procedure, shortened: as §1
Enterobacter cloacae [9] = experiment: Minimum inhibitory concentration against aerobic organism Enterobacter cloacae strain 2646; assay type: functional; conditions: Enterobacter cloacae; read-out: MIC; procedure, shortened: as §1
Enterobacter cloacae [10] = experiment: Minimum inhibitory concentration against aerobic organism Enterobacter cloacae 2646; assay type: functional; procedure, shortened: as §1
Klebsiella pneumoniae [11] = experiment: Minimum inhibitory concentration against aerobic organism Klebsiella pneumoniae strain 2882; assay type: functional; conditions: Klebsiella pneumoniae; read-out: MIC; procedure, shortened: as §1
Streptococcus pyogenes [12] = experiment: Minimum inhibitory concentration against aerobic organism Streptococcus pyogenes strain 3124; assay type: functional; procedure, shortened: as §1
Enterococcus faecalis [13] = experiment: Minimum inhibitory concentration against aerobic organisms Streptococcus faecalis strain 2864; assay type: functional; procedure, shortened: as §1
Shigella sp. = experiment: (§2) Minimum inhibitory concentration against aerobic organism Shigella species strain 2880; assay type: functional; procedure, shortened: as §1
[14] = Minimum inhibitory concentration against aerobic organism Salmonella schottmuelleri strain 2837; assay type: functional; conditions: Salmonella; read-out: MIC; procedure, shortened: as §1
Salmonella [15] = experiment: Minimum inhibitory concentration against aerobic organism Salmonella strain 3860; assay type: functional; procedure, shortened: as §1
[16] = Minimum inhibitory concentration against aerobic organism Salmonella schottmuelleri 2837; assay type: functional; procedure, shortened: as §1
Staphylococcus aureus [17] = experiment: Inhibition zone diameter against aerobic organism Staphylococcus aureus strain 2314
Pseudomonas aeruginosa [18] = experiment: Inhibition zone diameter against aerobic organism Pseudomonas aeruginosa strain 3350
Klebsiella = experiment: Inhibition zone diameter against aerobic organism Klebsiella species strain 2921
Streptococcus pyogenes [19] = experiment: Inhibition zone diameter against aerobic organism Streptococcus pyogenes strain 2874
Serratia marcescens [20] = experiment: Inhibition zone diameter against aerobic organism Serratia marcescenes strain 2855
Salmonella [21] = experiment: Inhibition zone diameter against aerobic organism Salmonella strain 826
Morganella morganii [22] = experiment: Disk zone diameter (25 ug/disk) against aerobic organism Morganella morganii strain 2834
Serratia marcescens [23] = experiment: Minimum inhibitory concentration against aerobic organism Serratia marcescens strain 2852; assay type: functional; conditions: Serratia marcescens; read-out: MIC; procedure, shortened: as §1
Morganella morganii [24] = experiment: Minimum inhibitory concentration against aerobic organism Morganella morganii strain 2833
Klebsiella aerogenes [25] = experiment: Minimum inhibitory concentration against aerobic organism Enterobacter aerogenes strain 2906; assay type: functional; conditions: Klebsiella aerogenes; read-out: MIC; procedure, shortened: as §1
Shigella = experiment: as §2; assay type: functional; conditions: Shigella; read-out: MIC; procedure, shortened: as §1
[26] = Streptococcus pyogenes, read-out: MIC

Row | SMILES | MIC (Proteus mirabilis) | MIC (Klebsiella pneumoniae [1]) | MIC (Morganella morganii [2]) | MIC (Staphylococcus aureus [3]) | MIC (Escherichia coli) | MIC (Staphylococcus aureus [5]) | MIC (Enterococcus faecalis [6]) | MIC (Proteus vulgaris) | MIC (Klebsiella aerogenes [7]) | MIC (Pseudomonas aeruginosa [8]) | MIC (Enterobacter cloacae [9]) | MIC (Salmonella [15]) | MIC (Enterobacter cloacae [10]) | MIC (Klebsiella pneumoniae [11]) | MIC (Enterococcus faecalis [13]) | further results
1 | CC1(C)S[C@@H]2[C@H](NC(=O)[C@H](N)c3ccccc3)C(=O)N2[C@H]1C(=O)O [AMPICILLIN] | – | – | – | 25 µg/mL (≈ 71.5 µM) | > 100 µg/mL | – | – | – | – | – | – | – | > 100 µg/mL | 50 µg/mL (≈ 143 µM) | 6.25 µg/mL (≈ 17.9 µM) | MIC (Streptococcus pyogenes [12]): < 0.09 µg/mL; MIC (Shigella sp.): 6.25 µg/mL (≈ 17.9 µM); MIC [14]: 1.56 µg/mL (≈ 4.46 µM)
2 | O=C(Cc1cccs1)N[C@@H]1C(=O)N2C(C(=O)[O-])=C(C[n+]3ccccc3)CS[C@H]12 [CEPHALORIDINE] | 16 µg/mL (≈ 38.5 µM) | 0.25 µg/mL (≈ 0.602 µM) | > 128 µg/mL | 4 µg/mL (≈ 9.63 µM) | > 128 µg/mL | 0.25 µg/mL (≈ 0.602 µM) | 64 µg/mL (≈ 154 µM) | > 128 µg/mL | 8 µg/mL (≈ 19.3 µM) | > 128 µg/mL | > 128 µg/mL | 0.5 µg/mL (≈ 1.2 µM) | – | – | – | –
3 | CC1(C)S[C@@H]2[C@H](NC(=O)Cc3ccccc3)C(=O)N2[C@H]1C(=O)O [PENICILLIN G] | – | – | – | 12.5 µg/mL (≈ 37.4 µM) | > 100 µg/mL | – | – | – | – | – | – | – | > 100 µg/mL | 25 µg/mL (≈ 74.8 µM) | 1.56 µg/mL (≈ 4.67 µM) | MIC (Streptococcus pyogenes [12]; [26]): < 0.39 µg/mL; MIC [16]: 3.12 µg/mL (≈ 9.33 µM); MIC (Shigella sp.): 6.25 µg/mL (≈ 18.7 µM)
4 | CC(=O)OCC1=C(C(=O)O)N2C(=O)[C@@H](NC(=O)Cc3cccs3)[C@H]2SC1 [CEPHALOTHIN] | 32 µg/mL (≈ 80.7 µM) | 0.25 µg/mL (≈ 0.631 µM) | > 128 µg/mL | 0.06 µg/mL (≈ 0.151 µM) | > 128 µg/mL | 0.015 µg/mL (≈ 0.0378 µM) | – | 128 µg/mL (≈ 323 µM) | 32 µg/mL (≈ 80.7 µM) | > 128 µg/mL | – | 2 µg/mL (≈ 5.04 µM) | > 128 µg/mL | – | 8 µg/mL (≈ 20.2 µM) | –
5 | CC(=O)NCCSC1=C(C(=O)O)N2C(=O)[C@H](C(C)O)[C@H]2C1 (stereo not given in full) | – | – | – | – | – | – | – | – | – | – | – | – | – | – | – | zone diameter (Staphylococcus aureus [17]): 39 mm; zone diameter (Pseudomonas aeruginosa [18]): 10 mm; zone diameter (Klebsiella): 28 mm; zone diameter (Streptococcus pyogenes [19]): 37 mm; zone diameter (Serratia marcescens [20]): 28 mm; zone diameter (Salmonella [21]): 30.5 mm; zone diameter (Morganella morganii [22]): 28.5 mm

Second part, led by results:

Row | MIC (Proteus mirabilis) | MIC (Klebsiella pneumoniae [1]) | MIC (Morganella morganii [2]) | MIC (Staphylococcus aureus [3]) | MIC (Escherichia coli) | MIC (Staphylococcus aureus [5]) | MIC (Enterococcus faecalis [6]) | MIC (Proteus vulgaris) | MIC (Klebsiella aerogenes [7]) | MIC (Pseudomonas aeruginosa [8]) | MIC (Enterobacter cloacae [9]) | MIC (Salmonella [15]) | SMILES | MIC (Enterobacter cloacae [10]) | MIC (Klebsiella pneumoniae [11]) | MIC (Enterococcus faecalis [13]) | further results
6 | 128 µg/mL (≈ 250 µM) | 16 µg/mL (≈ 31.3 µM) | 128 µg/mL (≈ 250 µM) | 2 µg/mL (≈ 3.91 µM) | < 0.06 µg/mL | 0.25 µg/mL (≈ 0.489 µM) | 64 µg/mL (≈ 125 µM) | 0.25 µg/mL (≈ 0.489 µM) | 16 µg/mL (≈ 31.3 µM) | > 128 µg/mL | 0.125 µg/mL (≈ 0.244 µM) | – | Cc1nnc(SCC2=C(C(=O)[O-])N3C(=O)[C@@H](Nc4cc[n+](Cc5ccccc5)cc4)[C@H]3SC2)s1 | – | – | – | MIC (Salmonella [4]): 0.125 µg/mL (≈ 0.244 µM)
7 | 128 µg/mL (≈ 260 µM) | – | – | 16 µg/mL (≈ 32.5 µM) | 2 µg/mL (≈ 4.07 µM) | – | > 128 µg/mL | < 0.5 µg/mL | – | > 128 µg/mL | 16 µg/mL (≈ 32.5 µM) | – | CCOC(=O)C[n+]1ccc(N[C@@H]2C(=O)N3C(C(=O)[O-])=C(CSc4nnnn4C)CS[C@H]23)cc1 | – | 4 µg/mL (≈ 8.14 µM) | – | MIC (Serratia marcescens [23]): > 128 µg/mL; MIC (Streptococcus pyogenes [12]; [26]): < 0.5 µg/mL; MIC (Morganella morganii [24]): > 128 µg/mL; MIC (Klebsiella aerogenes [25]): 32 µg/mL (≈ 65.1 µM); MIC (Shigella): < 0.5 µg/mL; MIC [14]: 2 µg/mL (≈ 4.07 µM)
8 | > 128 µg/mL | > 128 µg/mL | > 128 µg/mL | > 128 µg/mL | 128 µg/mL | 64 µg/mL | > 128 µg/mL | 16 µg/mL | > 128 µg/mL | > 128 µg/mL | > 128 µg/mL | > 128 µg/mL | Cc1nnc(SCC2=C(C(=O)[O-])N3C(=O)[C@@H](Nc4cc[n+](COCC(Cl)(Cl)Cl)cc4C(=O)[O-])[C@H]3SC2)s1.[Na+] | – | – | – | –

Reference: ChEMBL document CHEMBL1122046, “Quaternary heterocyclylamino beta-lactams: a generic alternative to the classical acylamino side chain” (1982)
